Laboratory results as given in ChEMBL document CHEMBL2062435, “Synthesis and in vitro antibacterial activity of gemifloxacin derivatives containing a substituted benzyloxime moiety” (2012).

The compounds below were run on Klebsiella pneumoniae (assay: Antimicrobial activity against extended spectrum beta-lactamases-producing Klebsiella pneumoniae 10-3 after 18-24 hrs by two-fold serial dilution method).
Format: functional
Method in brief: (§1)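 Agar-medium twofold serial dilution against Gram-positive and Gram-negative strains; MIC taken as the lowest compound concentration giving complete inhibition of bacterial growth after incubation at 35 °C for 18-24 h.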

SMILES	MIC
COc1ccc(CO/N=C2\CN(c3nc4c(cc3F)c(=O)c(C(=O)O)cn4C3CC3)CC2CN)c(OC)c1.CS(=O)(=O)O (racemic)	> 128 µg/mL

What follows are compounds tested on Enterococcus faecalis (assay: Antimicrobial activity against Enterococcus faecalis 10-7 after 18-24 hrs by two-fold serial dilution method).
Format: functional
Method in brief: as §1

SMILES	MIC
COc1ccc(CO/N=C2\CN(c3nc4c(cc3F)c(=O)c(C(=O)O)cn4C3CC3)CC2CN)c(OC)c1.CS(=O)(=O)O (racemic)	2 µg/mL

What follows are compounds tested on Enterococcus faecium (assay: Antimicrobial activity against Enterococcus faecium 10-5 after 18-24 hrs by two-fold serial dilution method).
Format: functional
Method in brief: as §1

SMILES	MIC
COc1ccc(CO/N=C2\CN(c3nc4c(cc3F)c(=O)c(C(=O)O)cn4C3CC3)CC2CN)c(OC)c1.CS(=O)(=O)O (racemic)	8 µg/mL

What follows are compounds tested on Streptococcus pneumoniae (assay: Antimicrobial activity against extended spectrum beta-lactamases-producing Streptococcus pneumoniae 10-1 after 18-24 hrs by two-fold serial dilution method).
Format: functional
Method in brief: as §1

SMILES	MIC
COc1ccc(CO/N=C2\CN(c3nc4c(cc3F)c(=O)c(C(=O)O)cn4C3CC3)CC2CN)c(OC)c1.CS(=O)(=O)O (racemic)	1 µg/mL

The compounds below were run on Staphylococcus epidermidis (assay: Antimicrobial activity against extended spectrum beta-lactamases-producing methicillin-sensitive Staphylococcus epidermidis 10-13 after 18-24 hrs by two-fold serial dilution method).
Format: functional
Method in brief: as §1

SMILES	MIC
COc1ccc(CO/N=C2\CN(c3nc4c(cc3F)c(=O)c(C(=O)O)cn4C3CC3)CC2CN)c(OC)c1.CS(=O)(=O)O (racemic)	1 µg/mL

What follows are compounds tested on Escherichia coli (assay: Antimicrobial activity against Escherichia coli 10-2 after 18-24 hrs by two-fold serial dilution method).
Format: functional
Method in brief: as §1

SMILES	MIC
COc1ccc(CO/N=C2\CN(c3nc4c(cc3F)c(=O)c(C(=O)O)cn4C3CC3)CC2CN)c(OC)c1.CS(=O)(=O)O (racemic)	8 µg/mL

The compounds below were run on Klebsiella pneumoniae (assay: Antimicrobial activity against Klebsiella pneumoniae 10-2 after 18-24 hrs by two-fold serial dilution method).
Format: functional
Method in brief: as §1

SMILES	MIC
COc1ccc(CO/N=C2\CN(c3nc4c(cc3F)c(=O)c(C(=O)O)cn4C3CC3)CC2CN)c(OC)c1.CS(=O)(=O)O (racemic)	> 128 µg/mL

What follows are compounds tested on Escherichia coli (assay: Antimicrobial activity against Escherichia coli ATCC 25922 after 18-24 hrs by two-fold serial dilution method).
Format: functional
Method in brief: as §1

SMILES	MIC
COc1ccc(CO/N=C2\CN(c3nc4c(cc3F)c(=O)c(C(=O)O)cn4C3CC3)CC2CN)c(OC)c1.CS(=O)(=O)O (racemic)	0.125 µg/mL

What follows are compounds tested on Escherichia coli (assay: Antimicrobial activity against Escherichia coli 10-1 after 18-24 hrs by two-fold serial dilution method).
Format: functional
Method in brief: as §1

SMILES	MIC
COc1ccc(CO/N=C2\CN(c3nc4c(cc3F)c(=O)c(C(=O)O)cn4C3CC3)CC2CN)c(OC)c1.CS(=O)(=O)O (racemic)	> 128 µg/mL

The compounds below were run on Pseudomonas aeruginosa (assay: Antimicrobial activity against extended spectrum beta-lactamases-producing Pseudomonas aeruginosa 10-15 after 18-24 hrs by two-fold serial dilution method).
Format: functional
Method in brief: as §1

SMILES	MIC
COc1ccc(CO/N=C2\CN(c3nc4c(cc3F)c(=O)c(C(=O)O)cn4C3CC3)CC2CN)c(OC)c1.CS(=O)(=O)O (racemic)	8 µg/mL

What follows are compounds tested on Staphylococcus epidermidis (assay: Antimicrobial activity against extended spectrum beta-lactamases-producing methicillin-resistant Staphylococcus epidermidis 10-10 after 18-24 hrs by two-fold serial dilution method).
Format: functional
Method in brief: (§2)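 Agar twofold serial dilution MIC against clinical isolates. MIC was taken as the lowest concentration giving complete inhibition of bacterial growth after incubation at 35 °C for 18-24 h.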

SMILES	MIC
COc1ccc(CO/N=C2\CN(c3nc4c(cc3F)c(=O)c(C(=O)O)cn4C3CC3)CC2CN)c(OC)c1.CS(=O)(=O)O (racemic)	2 µg/mL

Each compound was assayed on Klebsiella pneumoniae (assay: Antimicrobial activity against extended spectrum beta-lactamases-producing Klebsiella pneumoniae 10-2 after 18-24 hrs by two-fold serial dilution method).
Format: functional
Method in brief: as §1

SMILES	MIC
COc1ccc(CO/N=C2\CN(c3nc4c(cc3F)c(=O)c(C(=O)O)cn4C3CC3)CC2CN)c(OC)c1.CS(=O)(=O)O (racemic)	> 128 µg/mL

Each compound was assayed on Staphylococcus aureus (assay: Antimicrobial activity against extended spectrum beta-lactamases-producing methicillin-resistant Staphylococcus aureus 10-11 after 18-24 hrs by two-fold serial dilution method).
Format: functional
Method in brief: as §2

SMILES	MIC
COc1ccc(CO/N=C2\CN(c3nc4c(cc3F)c(=O)c(C(=O)O)cn4C3CC3)CC2CN)c(OC)c1.CS(=O)(=O)O (racemic)	1 µg/mL

Each compound was assayed on Staphylococcus epidermidis (assay: Antimicrobial activity against extended spectrum beta-lactamases-producing methicillin-sensitive Staphylococcus epidermidis 10-15 after 18-24 hrs by two-fold serial dilution method).
Format: functional
Method in brief: as §1

SMILES	MIC
COc1ccc(CO/N=C2\CN(c3nc4c(cc3F)c(=O)c(C(=O)O)cn4C3CC3)CC2CN)c(OC)c1.CS(=O)(=O)O (racemic)	4 µg/mL

Each compound was assayed on Streptococcus pneumoniae (assay: Antimicrobial activity against extended spectrum beta-lactamases-producing Streptococcus pneumoniae 10-4 after 18-24 hrs by two-fold serial dilution method).
Format: functional
Method in brief: as §1

SMILES	MIC
COc1ccc(CO/N=C2\CN(c3nc4c(cc3F)c(=O)c(C(=O)O)cn4C3CC3)CC2CN)c(OC)c1.CS(=O)(=O)O (racemic)	4 µg/mL

Each compound was assayed on Klebsiella pneumoniae (assay: Antimicrobial activity against Klebsiella pneumoniae 10-3 after 18-24 hrs by two-fold serial dilution method).
Format: functional
Method in brief: as §1

SMILES	MIC
COc1ccc(CO/N=C2\CN(c3nc4c(cc3F)c(=O)c(C(=O)O)cn4C3CC3)CC2CN)c(OC)c1.CS(=O)(=O)O (racemic)	8 µg/mL

Each compound was assayed on Escherichia coli (assay: Antimicrobial activity against Escherichia coli 10-3 after 18-24 hrs by two-fold serial dilution method).
Format: functional
Method in brief: as §1

SMILES	MIC
COc1ccc(CO/N=C2\CN(c3nc4c(cc3F)c(=O)c(C(=O)O)cn4C3CC3)CC2CN)c(OC)c1.CS(=O)(=O)O (racemic)	16 µg/mL

Each compound was assayed on Pseudomonas aeruginosa (assay: Antimicrobial activity against extended spectrum beta-lactamases-producing Pseudomonas aeruginosa 10-20 after 18-24 hrs by two-fold serial dilution method).
Format: functional
Method in brief: as §1

SMILES	MIC
COc1ccc(CO/N=C2\CN(c3nc4c(cc3F)c(=O)c(C(=O)O)cn4C3CC3)CC2CN)c(OC)c1.CS(=O)(=O)O (racemic)	0.25 µg/mL
